In ChEMBL document CHEMBL1921745, “CCR2 receptor antagonists: optimization of biaryl sulfonamides to increase activity in whole blood” (Bioorg Med Chem Lett, 2011):

Experiments:
[1] = target: T1, C-C chemokine receptor type 2 (Homo sapiens, UniProt P41597); experiment: Antagonist activity at human CCR2 receptor expressed in CHO cells assessed as inhibition of MCP1-induced [35S]-GTPgammaS binding after 3 hrs; assay type: functional, cell-based
Target sequence in this assay (P41597 whole entry): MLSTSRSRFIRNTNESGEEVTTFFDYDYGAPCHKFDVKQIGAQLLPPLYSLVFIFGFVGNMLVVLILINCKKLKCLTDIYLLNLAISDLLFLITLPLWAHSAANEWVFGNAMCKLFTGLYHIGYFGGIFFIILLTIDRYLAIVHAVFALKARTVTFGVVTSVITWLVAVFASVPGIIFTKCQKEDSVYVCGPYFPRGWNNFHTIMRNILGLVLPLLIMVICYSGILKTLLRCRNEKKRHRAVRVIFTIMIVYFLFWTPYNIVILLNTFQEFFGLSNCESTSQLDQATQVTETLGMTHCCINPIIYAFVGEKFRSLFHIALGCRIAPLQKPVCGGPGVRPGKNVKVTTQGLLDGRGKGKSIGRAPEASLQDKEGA

[2] = target: T1, C-C chemokine receptor type 2; experiment: Antagonist activity at CCR2 receptor in human whole blood assessed as inhibition of MCP-1 induced monocyte shape change pretreated for 15 mins before MCP-1 challenge measured after 5 mins by flow cytometry; assay type: functional, tissue-based; settings: read-out: pA2 (converted)
Summary of the method: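 Fresh blood from healthy human donors, preincubated 15 minutes with antagonist, then stimulated 5 minutes with a range of MCP-1 concentrations. Samples fixed rapidly and analysed by flow cytometry for increase in monocyte side scatter, plotted against MCP-1 concentration. pA2 derived by comparison with the MCP-1 dose response in vehicle-treated blood.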
Target sequence in this assay (P41597 whole entry): as above

[3] = target: T1, C-C chemokine receptor type 2; experiment: Antagonist activity at human CCR2 receptor expressed in CHO cells assessed as inhibition of MCP1-induced [35S]-GTPgammaS binding after 3 hrs in presence of 5% human serum albumin; assay type: functional, cell-based
Summary of the method: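 GTPγS functional assay at CCR2 run side by side with the HSA-free primary assay. HSA present at 0.2% w/v, described as 5% of physiological concentration.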
Target sequence in this assay (P41597 whole entry): as above

[4] = target: T1, C-C chemokine receptor type 2; experiment: Ratio of IC50 for human CCR2 receptor in presence of 5% human serum to IC50 for human CCR2 receptor
Target sequence in this assay (P41597 whole entry, looked up): as the sequence (P41597 whole entry) above

[5] = Half life in rat at 1 mg/kg, iv and 1.5 mg/kg, po; assay type: ADME, organism-based; settings: in vivo
[6] = Cmax in rat at 1 mg/kg, iv and 1.5 mg/kg, po; assay type: ADME, organism-based; settings: in vivo
[7] = target: T2, C-C chemokine receptor type 4 (Homo sapiens, UniProt P51679); experiment: Antagonist activity at CCR4; assay type: functional
T2 sequence (P51679 whole entry): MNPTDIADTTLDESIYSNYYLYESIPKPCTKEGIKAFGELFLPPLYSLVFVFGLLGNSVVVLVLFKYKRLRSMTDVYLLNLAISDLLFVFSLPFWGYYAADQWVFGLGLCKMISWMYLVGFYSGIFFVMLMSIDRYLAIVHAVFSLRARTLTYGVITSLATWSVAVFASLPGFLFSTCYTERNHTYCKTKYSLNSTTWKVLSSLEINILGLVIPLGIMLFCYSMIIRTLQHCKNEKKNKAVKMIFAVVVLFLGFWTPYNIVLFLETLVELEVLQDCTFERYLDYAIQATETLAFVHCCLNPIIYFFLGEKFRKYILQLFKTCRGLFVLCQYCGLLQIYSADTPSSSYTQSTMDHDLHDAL

[8] = target: T3, C-C chemokine receptor type 1 (Homo sapiens, UniProt P32246); experiment: Antagonist activity at CCR1; assay type: functional
T3 sequence (P32246 whole entry): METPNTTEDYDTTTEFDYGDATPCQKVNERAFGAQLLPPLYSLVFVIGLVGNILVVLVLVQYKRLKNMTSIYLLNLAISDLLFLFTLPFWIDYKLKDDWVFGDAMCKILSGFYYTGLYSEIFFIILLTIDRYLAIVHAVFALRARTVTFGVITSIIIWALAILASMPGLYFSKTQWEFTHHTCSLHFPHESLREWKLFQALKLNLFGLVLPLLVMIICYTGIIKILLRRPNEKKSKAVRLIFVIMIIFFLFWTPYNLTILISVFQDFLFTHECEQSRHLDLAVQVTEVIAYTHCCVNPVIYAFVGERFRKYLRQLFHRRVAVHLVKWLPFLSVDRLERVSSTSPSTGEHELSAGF

[9] = Volume of distribution at steady state in rat at 1 mg/kg, iv and 1.5 mg/kg, po; assay type: ADME, organism-based; settings: in vivo, read-out: Vdss
Mus musculus = experiment: Reduction of monocyte recruitment in CCR2 deficient C57BL/6 mouse thioglycolate-induced peritonitis model at 40 mg/kg, po administered 3 hrs before thioglycolate challenge relative to control; assay type: functional; parameters: scale not given: the % may be the effect or the level left; settings: in the assay text read “humanized CCR2 knock-in” for “CCR2 deficient”
Summary of the method: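 Thioglycolate-induced peritonitis model in humanized CCR2 knock-in mice. Antagonist given orally at 40 mg/kg and monocyte recruitment compared with a vehicle group.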

[10] = Clearance in rat at 1 mg/kg, iv and 1.5 mg/kg, po; assay type: ADME, organism-based; settings: in vivo
[11] = Cmax in satellite C57BL/6 mouse at 40 mg/kg, po; assay type: ADME, organism-based; parameters: dose 40 mg/kg, route oral; settings: in vivo
Summary of the method: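 Female C57Bl/6 satellite mice from the peritonitis study were given 40 mg/kg orally, with blood levels followed over about 7 hours.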

[12] = target: Voltage-gated inwardly rectifying potassium channel KCNH2 (Homo sapiens, UniProt Q12809); experiment: Inhibition of human ERG
[13] = Lipophilicity, log D of the compound; assay type: physicochemical; settings: octanol/water
[14] = Oral bioavailability in rat at 1.5 mg/kg; assay type: ADME, organism-based; settings: in vivo
[15] = Cmax in rat at 1 mg/kg, iv and 2 mg/kg, po; assay type: ADME, organism-based; settings: in vivo
[16] = Clearance in rat at 1 mg/kg, iv and 2 mg/kg, po; assay type: ADME, organism-based; settings: in vivo
[17] = Oral bioavailability in rat at 2 mg/kg; assay type: ADME, organism-based; settings: in vivo
[18] = Half life in rat at 1 mg/kg, iv and 2 mg/kg, po; assay type: ADME, organism-based; settings: in vivo
[19] = Volume of distribution at steady state in rat at 1 mg/kg, iv and 2 mg/kg, po; assay type: ADME, organism-based; settings: in vivo, read-out: Vdss

Voltage-gated inwardly rectifying potassium channel KCNH2, sequence (Q12809 whole entry): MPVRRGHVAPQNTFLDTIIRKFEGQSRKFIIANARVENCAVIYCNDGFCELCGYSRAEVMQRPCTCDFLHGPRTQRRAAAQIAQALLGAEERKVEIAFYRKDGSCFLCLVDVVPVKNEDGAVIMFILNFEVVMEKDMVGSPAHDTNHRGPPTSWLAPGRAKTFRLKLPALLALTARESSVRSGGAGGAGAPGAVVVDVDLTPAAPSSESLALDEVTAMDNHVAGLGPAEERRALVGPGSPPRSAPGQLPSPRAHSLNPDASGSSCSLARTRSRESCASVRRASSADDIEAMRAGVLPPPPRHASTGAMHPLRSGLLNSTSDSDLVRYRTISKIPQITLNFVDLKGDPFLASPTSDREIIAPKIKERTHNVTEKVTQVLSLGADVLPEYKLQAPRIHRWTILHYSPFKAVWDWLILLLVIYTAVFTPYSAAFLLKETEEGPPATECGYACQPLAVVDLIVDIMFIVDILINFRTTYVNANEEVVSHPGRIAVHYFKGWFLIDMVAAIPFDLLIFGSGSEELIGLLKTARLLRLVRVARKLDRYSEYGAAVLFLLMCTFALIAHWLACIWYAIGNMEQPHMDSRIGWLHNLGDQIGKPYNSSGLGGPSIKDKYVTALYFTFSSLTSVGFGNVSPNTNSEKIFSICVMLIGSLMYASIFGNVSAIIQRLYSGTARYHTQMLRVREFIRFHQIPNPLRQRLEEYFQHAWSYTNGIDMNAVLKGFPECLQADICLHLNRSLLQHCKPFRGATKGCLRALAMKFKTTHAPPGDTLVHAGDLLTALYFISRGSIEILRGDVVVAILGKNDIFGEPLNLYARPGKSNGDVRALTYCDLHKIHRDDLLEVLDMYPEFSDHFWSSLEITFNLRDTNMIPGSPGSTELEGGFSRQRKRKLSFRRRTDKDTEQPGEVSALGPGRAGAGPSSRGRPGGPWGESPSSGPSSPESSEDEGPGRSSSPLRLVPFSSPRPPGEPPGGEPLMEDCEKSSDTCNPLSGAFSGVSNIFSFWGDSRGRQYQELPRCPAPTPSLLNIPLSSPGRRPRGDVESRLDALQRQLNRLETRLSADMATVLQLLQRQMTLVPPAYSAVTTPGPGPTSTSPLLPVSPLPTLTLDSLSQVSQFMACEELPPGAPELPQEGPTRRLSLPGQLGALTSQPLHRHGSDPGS

Row | Ki [1] [nM] | Kb [2] [nM] | Ki [3] [nM] | fold change (FC) [4] | Structure (SMILES) | further results
1 | 16 | 1260 | – | – | Cc1cc(Oc2ccc(C(=O)NCCN3CCCCC3)cc2)c(NS(=O)(=O)c2ccc(Cl)c(C(F)(F)F)c2)cc1Cl | –
2 | 10 | 398 | – | – | COc1cc(Oc2ccc(C(=O)NCCN3CCCCC3)cc2)c(NS(=O)(=O)c2ccc(Cl)c(C(F)(F)F)c2)cc1Cl | –
3 | 2 | 501 | – | – | O=C(NCCN1CCCC1)c1ccc(Oc2ccc(Cl)cc2NS(=O)(=O)c2ccc(Cl)c(C(F)(F)F)c2)cc1 | –
4 | 631 | – | 2510 | 4 | O=C(NCCN1CCCC1)c1ccccc1Oc1ncc(Cl)cc1NS(=O)(=O)c1ccc(Cl)c(Cl)c1 | –
5 | 200 | – | 2510 | 13 | O=C(NCCN1CCNCC1)c1cccc(Oc2ncc(Cl)cc2NS(=O)(=O)c2ccc(Cl)c(Cl)c2)c1 | –
6 | 8 | 501 | – | – | Cc1cc(C(=O)NCCN2CCCC2)ccc1Oc1ccc(Cl)cc1NS(=O)(=O)c1ccc(Cl)c(C(F)(F)F)c1 | –
7 | 79 | – | 1260 | 16 | O=C(NCCN1CCCCC1)c1cccc(Oc2ncc(Cl)cc2NS(=O)(=O)c2ccc(Cl)c(Cl)c2)c1 | –
8 | 25 | 1000 | – | – | COc1cc(C(=O)NCCN2CCCCC2)ccc1Oc1ccc(Cl)cc1NS(=O)(=O)c1ccc(Cl)c(C(F)(F)F)c1 | –
9 | 13 | – | 63 | 5 | O=C(NCCN1CCCC1)c1ccc(Oc2ncc(Cl)cc2NS(=O)(=O)c2ccc(Cl)c(Cl)c2)cc1 | –
10 | 6 | 251 | – | – | COc1cc(C(=O)NCCN2CCCC2)ccc1Oc1ccc(Cl)cc1NS(=O)(=O)c1ccc(Cl)c(C(F)(F)F)c1 | half-life [5]: 3.9 h; Cmax [6]: 652 ng/mL; IC50 [7]: > 10000 nM; IC50 [8]: > 25100 nM; Vd [9]: 2.7 L/kg; Activity (Mus musculus): 56%; clearance [10]: 17 mL/min/kg; Cmax [11]: 1970 ng/mL; IC50 [12]: 25100 nM; logD [13]: 2.3; bioavailability [14]: 37%
11 | 40 | – | 251 | 6 | O=C(NCCN1CCNCC1)c1ccc(Oc2ncc(Cl)cc2NS(=O)(=O)c2ccc(Cl)c(Cl)c2)cc1 | –
12 | 8 | 398 | – | – | Cc1cc(Oc2ccc(C(=O)NCCN3CCCC3)cc2)c(NS(=O)(=O)c2ccc(Cl)c(C(F)(F)F)c2)cc1Cl | –
13 | – | – | 1260 | 126 | Cc1ncccc1Oc1ncc(Cl)cc1NS(=O)(=O)c1ccc(Cl)c(Cl)c1 | –
14 | 100 | – | 1000 | 10 | O=C(NCCN1CCCC1)c1cccc(Oc2ncc(Cl)cc2NS(=O)(=O)c2ccc(Cl)c(Cl)c2)c1 | –
15 | 63 | 3160 | – | – | O=C(NCCN1CCCCC1)c1ccc(Oc2ccc(Cl)cc2NS(=O)(=O)c2ccc(Cl)c(Cl)c2)cc1 | –
16 | 13 | 1580 | 20 | 1.5 | O=C(NCCN1CCCCC1)c1ccc(Oc2ncc(Cl)cc2NS(=O)(=O)c2ccc(Cl)c(Cl)c2)cc1 | –
17 | 3 | 398 | – | – | O=C(NCCN1CCCCC1)c1ccc(Oc2ncc(Cl)cc2NS(=O)(=O)c2ccc(Cl)c(C(F)(F)F)c2)cc1 | Cmax [15]: 624 ng/mL; IC50 [7]: > 10000 nM; IC50 [8]: > 25100 nM; Activity (Mus musculus): 54%; Cmax [11]: 1520 ng/mL; clearance [16]: 39 mL/min/kg; logD [13]: 3.2; bioavailability [17]: 10%; half-life [18]: 0.9 h; Vd [19]: 1.9 L/kg
18 | 25 | 2510 | – | – | Cc1cc(C(=O)NCCN2CCCCC2)ccc1Oc1ccc(Cl)cc1NS(=O)(=O)c1ccc(Cl)c(C(F)(F)F)c1 | –
19 | 794 | – | 1590 | 2 | O=C(NCCN1CCCCC1)c1ccccc1Oc1ncc(Cl)cc1NS(=O)(=O)c1ccc(Cl)c(Cl)c1 | –
20 | 4 | 398 | – | – | COc1cc(Oc2ccc(C(=O)NCCN3CCCC3)cc2)c(NS(=O)(=O)c2ccc(Cl)c(C(F)(F)F)c2)cc1Cl | –
21 | 63 | 3980 | – | – | O=C(NCCN1CCC(F)(F)C1)c1ccc(Oc2ccc(Cl)cc2NS(=O)(=O)c2ccc(Cl)c(C(F)(F)F)c2)cc1 | –
22 | 10 | 631 | – | – | O=C(NCCN1CCCCC1)c1ccc(Oc2ccc(Cl)cc2NS(=O)(=O)c2ccc(Cl)c(C(F)(F)F)c2)cc1 | –
